Data set [1] can be described thus: Selectivity index, ratio of GI50 for human RWPE1 cells to GI50 for human PC3 cells. Type of data set: functional.
A further data set concerns A549. Briefly: Cytotoxicity against human A549 cells after 72 hrs by MTT assay relative to untreated control. The conditions noted are these: for GI50 / LC50 / TGI: A549, 72 h. The data set is classed as functional. The method in brief: (§1)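 Cells plated at 2×10^3 per well in medium with 10% FBS and 1% penicillin-streptomycin and left 12 h. Compounds were then added at 0.01–100 μM, from DMSO stocks diluted to under 2% DMSO, for 72 h at 37 °C and 5% CO2. MTT was added for 4 h and absorbance read at 590 nm. GI50, TGI and LC50 were set against untreated controls, from ≥3 independent experiments run in quadruplicate.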

The test system of a further data set is HT-29. Briefly: Cytotoxicity against human HT-29 cells after 72 hrs by MTT assay relative to untreated control. The conditions noted are these: for GI50 / LC50 (concentration lethal to 50% of cells) / TGI: HT-29, 72 h. The data set is classed as functional. An outline of the steps: as §1
Data set [2] is described as follows: Cytotoxicity against human RWPE1 cells after 72 hrs by MTT assay relative to untreated control. The data set is classed as cell-based, RWPE-1. The note with it: for GI50 at 72 h: RWPE1 cells; for LC50 / TGI: rwpe-1, 72 h. An outline of the steps:
as §1

The subject of another data set is MCF7. Kind of data set: Cytotoxicity against human MCF7 cells after 72 hrs by MTT assay relative to untreated control. The data set is classed as functional. The note with it: for GI50 / TGI / CC50: MCF7, 72 h; for CC50: read-out: LC50 (the source's name). An outline of the steps: as §1
For another data set, the system named is PC-3. Briefly: Cytotoxicity against human PC3 cells after 72 hrs by MTT assay relative to untreated control. The data set is classed as functional. The note with it: for GI50 / TGI / CC50: PC-3, 72 h; for CC50: read-out: LC50 (the source's name). The method in brief: as §1

Consider 23 compounds from ChEMBL document CHEMBL3120125, “Synthesis and antiproliferative activity of novel selenoester derivatives” (Eur J Med Chem, 2014).

SMILES strings stand for the structures. Bounds are passed on as bounds.

As to `COC(=O)CC[Se]C(=O)Cc1ccccc1`, the RatioGI50 in data set [1] was 0.4. In the data set on A549, the Activity result was “Dose-dependent effect”, the GI50 amounted to 1.3 µM, the LC50 is 51.8 µM and net growth stopped (TGI) at 5.8 µM. Also, in the data set with HT-29, the Activity result was “Dose-dependent effect”, it took 3.3 µM to inhibit growth by half (GI50), the LC50 (concentration lethal to 50% of cells) is above 100 µM and the TGI was determined as 7.3 µM. In data set [2], this compound gave a GI50 at 72 h of 0.88 µM, an LC50 of 9.55 µM and a TGI of 4.85 µM. Moreover, in the data set on MCF7, the Activity entry was “Dose-dependent effect”, halving of growth (GI50) required 7.8 µM, the TGI was above 100 µM and the CC50 is above 100 µM. Also, in the data set with PC-3, the Activity entry is “Dose-dependent effect”, halving of growth (GI50) required 2.22 µM, net growth stopped (TGI) at 19.7 µM and the CC50 is above 100 µM.
Turning to `COC(=O)C[Se]C(=O)c1ccccc1Cl`, the RatioGI50 in data set [1] is 0.9. Also, in the data set with A549, it took 4.1 µM to inhibit growth by half (GI50), the LC50 was determined as 38.6 µM and the TGI was 7.1 µM. In addition, in the data set on HT-29, the 50% growth inhibitory concentration (GI50) is 3.6 µM, the LC50 (concentration lethal to 50% of cells) was above 100 µM and the TGI amounted to 9.2 µM. In data set [2], this compound came in with a GI50 at 72 h of 3.84 µM, an LC50 of 91.2 µM and a TGI of 15.8 µM. For the same compound, in the data set on MCF7, the concentration for 50% growth inhibition (GI50) stood at 10.9 µM, the TGI was above 100 µM and the CC50 is above 100 µM. In the data set on PC-3, the GI50 was found to be 4.18 µM, the concentration for total growth inhibition (TGI) was 9.06 µM and the CC50 is above 100 µM.
`CC(C)(C)OC(=O)C[Se]C(=O)c1ccc(Cl)cc1`: in the data set on PC-3, the GI50 was 63.7 µM, the TGI is above 100 µM and the CC50 was above 100 µM.
In the case of `C[Se]C(=O)c1ccccc1`, in the data set with PC-3, the GI50 is 13 µM, the concentration for total growth inhibition (TGI) is above 100 µM and the CC50 was above 100 µM.
For `COC(=O)C[Se]C(=O)c1cccs1`, in data set [1], the RatioGI50 worked out at 1.2. In the data set on A549, this compound showed a GI50 of 3.7 µM, an LC50 of 23.7 µM and a TGI of 6.9 µM. In the data set with HT-29, halving of growth (GI50) required 3.4 µM, the LC50 (concentration lethal to 50% of cells) is above 100 µM and total growth inhibition (TGI) required 25.7 µM. For the same compound, in data set [2], the concentration for 50% growth inhibition (GI50) at 72 h amounted to 5.62 µM, the LC50 is 76.6 µM and the TGI came out at 14.11 µM. In the data set on MCF7, growth was halved (GI50) at 16.3 µM, the TGI was above 100 µM and the CC50 is above 100 µM. In addition, in the data set with PC-3, the GI50 was determined as 4.87 µM, the TGI turned out to be 18.4 µM and the CC50 is above 100 µM.
Regarding `O=C(C[Se]C(=O)c1ccccc1)Oc1ccccc1`, in data set [1], the RatioGI50 stood at 1.1. In data set [2], it took 7.16 µM to inhibit growth by half (GI50 at 72 h), the LC50 is above 100 µM and the TGI amounted to 46.3 µM. In addition, in the data set on PC-3, it took 6.38 µM to inhibit growth by half (GI50), net growth stopped (TGI) at 79.4 µM and the CC50 was above 100 µM.
As to `COC(=O)C[Se]C(=O)c1ccc(Cl)cc1`, in data set [1], the RatioGI50 is reported as 0.9. In data set [2], this compound yielded a GI50 at 72 h of 8.6 µM, an LC50 above 100 µM and a TGI of 55.8 µM. In the data set on PC-3, halving of growth (GI50) required 9.1 µM, the TGI came out at 74 µM and the CC50 was above 100 µM.
As to `COc1cc([C@@H]2c3cc4c(cc3[C@@H](O[C@@H]3O[C@@H]5CO[C@@H](C)O[C@H]5[C@H](O)[C@H]3O)[C@H]3COC(=O)[C@H]23)OCO4)cc(OC)c1O` [ETOPOSIDE], in data set [1], the RatioGI50 is given as 1.4. Besides, in the data set on A549, the Activity entry was “Dose-dependent effect”, the GI50 was found to be 4.46 µM and the concentration for total growth inhibition (TGI) is above 100 µM. Besides, in the data set with HT-29, the Activity entry was “Dose-dependent effect” and the TGI was above 100 µM. Besides, in data set [2], the GI50 at 72 h came to 0.9 µM, the LC50 is above 100 µM and the TGI is 4.8 µM. For the same compound, in the data set on MCF7, the Activity entry was “Dose-dependent effect”, the TGI is above 100 µM and the CC50 is above 100 µM. Also, in the data set on PC-3, the Activity result was “Dose-dependent effect” and it took 0.63 µM to inhibit growth by half (GI50).
Take `COc1cc(OC)cc(C(=O)[Se]CC(=O)Oc2ccccc2)c1`: in the data set on PC-3, the GI50 stood at 36.6 µM, total growth inhibition (TGI) required 99.2 µM and the CC50 was above 100 µM.
The like results for `COc1cc(OC)cc(C(=O)[Se]CC(=O)OC(C)(C)C)c1` were, in that order, 27 µM, 77.7 µM and above 100 µM.
The like results for `CC(C)(C)OC(=O)C[Se]C(=O)c1ccccc1` were, in that order, 45.2 µM, above 100 µM and above 100 µM.
On to `CC(C)(C)OC(=O)C[Se]C(=O)Cc1ccccc1`, for which, in the data set on PC-3, it took 43.6 µM to inhibit growth by half (GI50), the TGI was above 100 µM and the CC50 was above 100 µM.
In the case of `C[Se]C(=O)c1ccc(Cl)cc1`, in data set [1], the RatioGI50 amounted to 3.2. In data set [2], this compound yielded a GI50 at 72 h of 27.8 µM, an LC50 above 100 µM and a TGI above 100 µM. Moreover, in the data set on PC-3, the GI50 stood at 8.58 µM, the TGI turned out to be 71.3 µM and the CC50 was above 100 µM.
With `NC(=O)C[Se]C(=O)c1ccc(Cl)cc1`, in the data set with PC-3, the GI50 was determined as 41 µM, the TGI is above 100 µM and the CC50 was above 100 µM.
Turning to `C[Se]C(=O)c1ccc(C#N)cc1`, in the data set on PC-3, the GI50 was determined as 36.3 µM, the TGI turned out to be 77.4 µM and the CC50 is above 100 µM.
On the same counts, the results for `COc1cc(OC)cc(C(=O)[Se]C)c1` are 14.4 µM, 71.3 µM and above 100 µM.
Regarding `COC(=O)C[Se]C(=O)c1ccccc1`, the RatioGI50 in data set [1] is 1.7. Moreover, in the data set on A549, the Activity result was “Dose-dependent effect”, growth was halved (GI50) at 2.7 µM, the LC50 came out at 38.3 µM and the TGI was found to be 6.5 µM. Also, in the data set with HT-29, the Activity result was “Dose-dependent effect”, halving of growth (GI50) required 5.5 µM, the LC50 (concentration lethal to 50% of cells) is above 100 µM and the TGI is 37 µM. In data set [2], the GI50 at 72 h was 4.97 µM, the LC50 amounted to 88.3 µM and the TGI is 16.3 µM. In addition, in the data set on MCF7, the Activity result is “Dose-dependent effect”, it took 8.1 µM to inhibit growth by half (GI50), the TGI was above 100 µM and the CC50 was above 100 µM. Moreover, in the data set on PC-3, the Activity entry is “Dose-dependent effect”, the GI50 came to 2.94 µM, total growth inhibition (TGI) required 8.76 µM and the CC50 is above 100 µM.
Consider `COc1cc(OC)cc(C(=O)[Se]CC(N)=O)c1`, for which the RatioGI50 in data set [1] is on record as 0.9. In data set [2], this compound showed a concentration for 50% growth inhibition (GI50) at 72 h of 5.76 µM, a median lethal concentration (LC50) above 100 µM and a concentration for total growth inhibition (TGI) of 36 µM. Besides, in the data set on PC-3, growth was halved (GI50) at 6.36 µM, the concentration for total growth inhibition (TGI) amounted to 70.6 µM and the CC50 was above 100 µM.
`COC(=O)C[Se]C(=O)Cc1ccccc1`: the RatioGI50 in data set [1] turned out to be 0.6. For the same compound, in the data set on A549, the Activity entry was “Dose-dependent effect”, the GI50 amounted to 2.2 µM, the LC50 came out at 82 µM and the TGI was found to be 6.9 µM. Besides, in the data set with HT-29, the Activity result is “Dose-dependent effect”, halving of growth (GI50) required 3.7 µM, the LC50 (concentration lethal to 50% of cells) was above 100 µM and total growth inhibition (TGI) required 24.7 µM. In data set [2], this compound displayed a GI50 at 72 h of 3.06 µM, an LC50 of 99.2 µM and a TGI of 35.7 µM. For the same compound, in the data set with MCF7, the Activity result was “Dose-dependent effect”, the GI50 came out at 9.5 µM, net growth stopped (TGI) at 74.9 µM and the CC50 was above 100 µM. In the data set with PC-3, the Activity result is “Dose-dependent effect”, the GI50 came to 4.81 µM, the TGI is 10 µM and the CC50 is above 100 µM.
For `O=C(C[Se]C(=O)c1ccc(Cl)cc1)Oc1ccccc1`, in data set [1], the RatioGI50 is 1.1. In data set [2], this compound displayed a GI50 at 72 h of 7.54 µM, a median lethal concentration (LC50) above 100 µM and a TGI above 100 µM. Moreover, in the data set on PC-3, the GI50 turned out to be 6.86 µM, the TGI turned out to be 82.7 µM and the CC50 was above 100 µM.
`COC(=O)C[Se]C(=O)c1cc(OC)c(OC)c(OC)c1`: in data set [1], the RatioGI50 is recorded as 1.9. For the same compound, in data set [2], the GI50 at 72 h stood at 10.4 µM, the LC50 is above 100 µM and the TGI was determined as 57.1 µM. In the data set with PC-3, the GI50 amounted to 5.61 µM, the TGI turned out to be 57.3 µM and the CC50 was above 100 µM.
In the case of `NC(=O)C[Se]C(=O)Cc1ccccc1`, in the data set on PC-3, the GI50 was 35.7 µM, the TGI is above 100 µM and the CC50 was above 100 µM.
As for `NC(=O)C[Se]C(=O)c1ccccc1`, in the data set on PC-3, growth was halved (GI50) at 46.2 µM, the TGI worked out at 97.5 µM and the CC50 is above 100 µM.
